From ChEMBL document CHEMBL5696442, “Discovery of type II inhibitors of TGFβ-activated kinase 1 (TAK1) and mitogen-activated protein kinase kinase kinase kinase 2 (MAP4K2)” (J Med Chem, 2015)
Active and inactive are the calls of the source. No cut-off for these calls is given here.

Tests used:
[1] = biological target: Cyclin-dependent kinase 11B (Homo sapiens) (UniProt P21127); experiment: Inhibition of PITSLRE Lys2 labeling site in human Huh-7 cells at 1 uM by KiNativ Profiling analysis relative to control; format: cell-based
[2] = biological target: Mitogen-activated protein kinase kinase kinase kinase 4 (Homo sapiens, UniProt O95819); experiment: Inhibition of ZC1/HGK Lys2 labeling site in human Huh-7 cells at 1 uM by KiNativ Profiling analysis relative to control; format: cell-based
[3] = biological target: T1, Eukaryotic translation initiation factor 2-alpha kinase 3 (Homo sapiens) (UniProt Q9NZJ5); experiment: Inhibition of PEK Lys2 labeling site in human Huh-7 cell lysate at 1 uM by KiNativ Profiling analysis relative to control; format: subcellular
T1 sequence (whole entry): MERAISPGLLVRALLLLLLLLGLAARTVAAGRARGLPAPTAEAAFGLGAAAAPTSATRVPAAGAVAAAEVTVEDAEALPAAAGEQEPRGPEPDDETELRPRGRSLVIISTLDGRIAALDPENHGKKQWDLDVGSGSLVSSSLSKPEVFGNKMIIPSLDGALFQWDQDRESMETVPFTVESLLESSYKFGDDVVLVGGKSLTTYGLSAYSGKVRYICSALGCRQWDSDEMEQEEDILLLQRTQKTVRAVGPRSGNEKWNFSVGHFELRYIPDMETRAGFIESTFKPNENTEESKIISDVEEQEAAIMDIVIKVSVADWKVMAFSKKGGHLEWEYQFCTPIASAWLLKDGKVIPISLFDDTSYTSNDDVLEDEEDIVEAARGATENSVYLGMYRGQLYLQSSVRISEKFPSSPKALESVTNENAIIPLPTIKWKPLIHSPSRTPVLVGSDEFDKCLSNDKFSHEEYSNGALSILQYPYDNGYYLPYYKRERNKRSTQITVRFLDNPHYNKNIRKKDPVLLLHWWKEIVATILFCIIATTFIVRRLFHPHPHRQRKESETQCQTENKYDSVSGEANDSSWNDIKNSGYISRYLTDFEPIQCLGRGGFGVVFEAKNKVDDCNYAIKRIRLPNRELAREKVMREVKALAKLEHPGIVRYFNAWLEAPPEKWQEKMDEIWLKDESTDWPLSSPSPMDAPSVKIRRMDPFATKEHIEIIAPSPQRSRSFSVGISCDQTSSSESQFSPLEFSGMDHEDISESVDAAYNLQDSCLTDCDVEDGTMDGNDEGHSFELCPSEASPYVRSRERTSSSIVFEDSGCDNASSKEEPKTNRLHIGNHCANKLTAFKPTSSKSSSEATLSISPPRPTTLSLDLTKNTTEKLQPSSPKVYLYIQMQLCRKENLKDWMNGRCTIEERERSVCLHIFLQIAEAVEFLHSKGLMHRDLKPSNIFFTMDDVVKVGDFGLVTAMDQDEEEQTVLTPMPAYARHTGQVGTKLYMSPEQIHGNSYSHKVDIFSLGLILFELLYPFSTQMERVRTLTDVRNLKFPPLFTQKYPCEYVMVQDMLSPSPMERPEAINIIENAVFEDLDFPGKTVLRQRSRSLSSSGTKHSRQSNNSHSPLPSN

[4] = biological target: Serine/threonine-protein kinase SIK1 (Homo sapiens) (UniProt P57059); experiment: Inhibition of SIK Lys2 labeling site in human Huh-7 cell lysate at 1 uM by KiNativ Profiling analysis relative to control; format: subcellular
[5] = biological target: Serine/threonine-protein kinase 26 (Homo sapiens) (UniProt Q9P289); experiment: Inhibition of MST4 ATP labeling site in human Huh-7 cells at 10 uM by KiNativ Profiling analysis relative to control; format: cell-based
[6] = biological target: LIM domain kinase 1 (Homo sapiens) (UniProt P53667); experiment: Inhibition of LIMK1 (unknown origin) at 10 uM by Ambit Kinomescan binding assay
[7] = biological target: Tyrosine-protein kinase Fyn (Homo sapiens) (UniProt P06241); experiment: Inhibition of FYN ACT labeling site in human Huh-7 cells at 1 uM by KiNativ Profiling analysis relative to control; format: cell-based
[8] = biological target: Serine/threonine-protein kinase MARK1 (Homo sapiens) (UniProt Q9P0L2); experiment: Inhibition of MARK1 (unknown origin) at 10 uM by Ambit Kinomescan binding assay
[9] = biological target: Glycogen synthase kinase-3 beta (Homo sapiens) (UniProt P49841); experiment: Inhibition of GSK3B K2 labeling site in human Huh-7 cells at 1 uM by KiNativ Profiling analysis relative to control; format: cell-based
[10] = biological target: Serine/threonine-protein kinase MARK1 (Homo sapiens) (UniProt Q9P0L2); experiment: Inhibition of MARK1 Lys2 labeling site in human A-375 cells at 0.05 uM by KiNativ Profiling analysis relative to control; format: cell-based
[11] = biological target: Tyrosine-protein kinase receptor Tie-1 (Homo sapiens) (UniProt P35590); experiment: Inhibition of TIE1 (unknown origin) at 1 uM by Ambit Kinomescan binding assay relative to control
[12] = biological target: T2, Dual specificity mitogen-activated protein kinase kinase 3 (Homo sapiens) (UniProt P46734); experiment: Inhibition of MAP2K3 Lys2 labeling site in human A-375 cells at 0.5 uM by KiNativ Profiling analysis relative to control; format: cell-based
T2 sequence (whole entry): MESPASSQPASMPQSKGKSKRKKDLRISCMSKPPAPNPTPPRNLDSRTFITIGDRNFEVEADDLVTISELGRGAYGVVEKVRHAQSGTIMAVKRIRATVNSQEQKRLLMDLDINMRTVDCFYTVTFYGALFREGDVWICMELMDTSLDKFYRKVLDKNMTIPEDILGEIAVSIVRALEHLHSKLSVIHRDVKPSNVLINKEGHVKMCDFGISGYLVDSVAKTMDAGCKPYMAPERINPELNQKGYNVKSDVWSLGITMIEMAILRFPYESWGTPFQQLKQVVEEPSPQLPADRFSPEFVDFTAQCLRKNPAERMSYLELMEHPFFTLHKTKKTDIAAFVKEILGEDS

[13] = biological target: Serine/threonine-protein kinase TNNI3K (Homo sapiens) (UniProt Q59H18); experiment: Inhibition of TNNI3K (unknown origin) at 1 uM by Ambit Kinomescan binding assay relative to control
[14] = biological target: Serine/threonine-protein kinase PknB (Mycobacterium tuberculosis) (UniProt P9WI81); experiment: Inhibition of Mycobacterium tuberculosis PKNB at 1 uM by Ambit Kinomescan binding assay relative to control
Summary of the method: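 In vitro ATP-site competition binding assay against a panel of over 420 kinases (KinomeScan), with compound tested at 10 or 1 μM.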

[15] = tested on: Tyrosine-protein kinase ABL1 (Homo sapiens), P00519 [H396P]; experiment: Inhibition of nonphosphorylated ABL1 H396P mutant (unknown origin) at 1 uM by Ambit Kinomescan binding assay relative to control
[16] = biological target: Mitogen-activated protein kinase 14 (Homo sapiens, UniProt Q16539); experiment: Inhibition of p38 alpha Lys2 labeling site in human A-375 cells at 0.5 uM by KiNativ Profiling analysis relative to control; format: cell-based
[17] = tested on: Epidermal growth factor receptor (Homo sapiens), P00533 [L861Q]; experiment: Inhibition of EGFR L861Q mutant (unknown origin) at 1 uM by Ambit Kinomescan binding assay relative to control

Sequence of Serine/threonine-protein kinase MARK1 (Homo sapiens) (Q9P0L2 whole entry, looked up): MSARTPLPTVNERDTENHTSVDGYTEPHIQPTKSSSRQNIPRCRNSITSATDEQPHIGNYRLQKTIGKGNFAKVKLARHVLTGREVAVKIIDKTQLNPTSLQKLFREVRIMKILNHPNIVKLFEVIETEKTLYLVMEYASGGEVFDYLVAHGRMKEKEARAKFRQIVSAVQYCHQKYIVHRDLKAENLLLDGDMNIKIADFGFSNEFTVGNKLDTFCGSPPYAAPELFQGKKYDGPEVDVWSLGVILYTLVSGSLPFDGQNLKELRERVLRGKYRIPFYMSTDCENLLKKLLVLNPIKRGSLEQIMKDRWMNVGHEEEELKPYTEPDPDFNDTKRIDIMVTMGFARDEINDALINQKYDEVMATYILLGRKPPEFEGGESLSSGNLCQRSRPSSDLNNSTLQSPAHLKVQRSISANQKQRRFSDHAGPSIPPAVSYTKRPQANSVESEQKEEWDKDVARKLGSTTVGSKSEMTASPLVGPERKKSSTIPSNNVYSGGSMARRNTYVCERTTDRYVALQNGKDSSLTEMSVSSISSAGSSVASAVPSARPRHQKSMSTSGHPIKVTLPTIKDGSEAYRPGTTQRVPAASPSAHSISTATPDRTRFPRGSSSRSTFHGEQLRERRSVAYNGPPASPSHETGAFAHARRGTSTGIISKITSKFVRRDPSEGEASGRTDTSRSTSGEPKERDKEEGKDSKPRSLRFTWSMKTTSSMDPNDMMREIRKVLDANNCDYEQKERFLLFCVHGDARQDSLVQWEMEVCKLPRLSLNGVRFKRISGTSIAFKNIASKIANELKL
Sequence of Serine/threonine-protein kinase PknB (Mycobacterium tuberculosis) (P9WI81 whole entry): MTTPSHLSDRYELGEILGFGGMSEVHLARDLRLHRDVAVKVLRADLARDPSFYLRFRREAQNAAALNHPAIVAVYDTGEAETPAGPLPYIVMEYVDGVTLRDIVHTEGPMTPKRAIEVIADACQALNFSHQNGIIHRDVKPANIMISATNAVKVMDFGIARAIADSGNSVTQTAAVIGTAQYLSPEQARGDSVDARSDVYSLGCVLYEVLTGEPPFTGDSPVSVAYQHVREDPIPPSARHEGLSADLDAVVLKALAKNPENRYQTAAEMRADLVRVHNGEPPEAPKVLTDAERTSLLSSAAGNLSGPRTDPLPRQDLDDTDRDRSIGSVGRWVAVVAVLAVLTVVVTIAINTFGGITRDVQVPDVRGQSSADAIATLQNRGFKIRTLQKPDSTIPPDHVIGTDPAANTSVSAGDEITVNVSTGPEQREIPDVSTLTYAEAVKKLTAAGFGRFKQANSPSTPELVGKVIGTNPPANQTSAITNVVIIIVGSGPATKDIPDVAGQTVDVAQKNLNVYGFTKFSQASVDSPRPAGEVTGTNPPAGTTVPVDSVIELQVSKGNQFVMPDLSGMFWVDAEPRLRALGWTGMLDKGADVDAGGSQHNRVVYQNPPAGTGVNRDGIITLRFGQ
Sequence of Serine/threonine-protein kinase 26 (Homo sapiens) (Q9P289 2-416 limits assumed): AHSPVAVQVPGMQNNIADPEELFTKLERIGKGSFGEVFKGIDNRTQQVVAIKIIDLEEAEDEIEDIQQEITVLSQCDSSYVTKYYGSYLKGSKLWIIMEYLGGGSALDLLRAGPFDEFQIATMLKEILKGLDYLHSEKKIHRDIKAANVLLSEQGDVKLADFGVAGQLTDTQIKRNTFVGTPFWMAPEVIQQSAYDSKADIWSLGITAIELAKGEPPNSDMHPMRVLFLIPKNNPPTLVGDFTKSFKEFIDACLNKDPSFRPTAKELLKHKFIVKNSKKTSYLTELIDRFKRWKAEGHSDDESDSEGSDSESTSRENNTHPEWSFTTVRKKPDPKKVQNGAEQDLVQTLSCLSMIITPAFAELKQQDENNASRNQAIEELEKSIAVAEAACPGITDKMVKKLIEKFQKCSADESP
Sequence of Serine/threonine-protein kinase SIK1 (Homo sapiens) (P57059 whole entry): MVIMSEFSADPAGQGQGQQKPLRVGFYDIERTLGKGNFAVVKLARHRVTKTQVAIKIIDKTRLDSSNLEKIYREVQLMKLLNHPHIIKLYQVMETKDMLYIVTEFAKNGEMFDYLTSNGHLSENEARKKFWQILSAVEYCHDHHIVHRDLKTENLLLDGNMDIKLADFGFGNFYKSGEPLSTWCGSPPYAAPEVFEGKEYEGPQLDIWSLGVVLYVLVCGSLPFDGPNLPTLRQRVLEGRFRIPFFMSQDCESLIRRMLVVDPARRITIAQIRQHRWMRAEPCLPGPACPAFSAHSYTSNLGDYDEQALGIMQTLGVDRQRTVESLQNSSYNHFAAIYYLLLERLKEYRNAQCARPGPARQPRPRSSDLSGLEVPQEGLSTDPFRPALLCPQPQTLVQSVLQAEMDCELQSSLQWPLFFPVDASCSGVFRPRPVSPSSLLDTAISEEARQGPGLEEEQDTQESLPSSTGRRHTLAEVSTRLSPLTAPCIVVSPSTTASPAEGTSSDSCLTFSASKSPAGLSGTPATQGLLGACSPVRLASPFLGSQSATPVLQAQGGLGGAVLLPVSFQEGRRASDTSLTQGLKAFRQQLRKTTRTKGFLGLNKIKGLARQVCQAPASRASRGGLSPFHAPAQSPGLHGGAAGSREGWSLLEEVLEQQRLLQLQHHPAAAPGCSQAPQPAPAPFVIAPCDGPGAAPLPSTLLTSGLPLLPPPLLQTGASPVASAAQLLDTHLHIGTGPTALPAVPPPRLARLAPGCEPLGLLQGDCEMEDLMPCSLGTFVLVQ
Sequence of Mitogen-activated protein kinase 14 (Q16539 whole entry): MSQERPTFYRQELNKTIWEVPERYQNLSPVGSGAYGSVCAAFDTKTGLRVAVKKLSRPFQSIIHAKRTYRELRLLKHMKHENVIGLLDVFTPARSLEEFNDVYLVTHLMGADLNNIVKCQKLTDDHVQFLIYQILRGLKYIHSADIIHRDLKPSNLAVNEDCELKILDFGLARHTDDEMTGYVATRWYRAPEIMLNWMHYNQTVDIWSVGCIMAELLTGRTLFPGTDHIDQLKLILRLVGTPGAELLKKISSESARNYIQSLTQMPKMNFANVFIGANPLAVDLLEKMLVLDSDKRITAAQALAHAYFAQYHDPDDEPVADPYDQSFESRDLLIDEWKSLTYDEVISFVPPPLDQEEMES
Sequence of Cyclin-dependent kinase 11B (Homo sapiens) (P21127 whole entry): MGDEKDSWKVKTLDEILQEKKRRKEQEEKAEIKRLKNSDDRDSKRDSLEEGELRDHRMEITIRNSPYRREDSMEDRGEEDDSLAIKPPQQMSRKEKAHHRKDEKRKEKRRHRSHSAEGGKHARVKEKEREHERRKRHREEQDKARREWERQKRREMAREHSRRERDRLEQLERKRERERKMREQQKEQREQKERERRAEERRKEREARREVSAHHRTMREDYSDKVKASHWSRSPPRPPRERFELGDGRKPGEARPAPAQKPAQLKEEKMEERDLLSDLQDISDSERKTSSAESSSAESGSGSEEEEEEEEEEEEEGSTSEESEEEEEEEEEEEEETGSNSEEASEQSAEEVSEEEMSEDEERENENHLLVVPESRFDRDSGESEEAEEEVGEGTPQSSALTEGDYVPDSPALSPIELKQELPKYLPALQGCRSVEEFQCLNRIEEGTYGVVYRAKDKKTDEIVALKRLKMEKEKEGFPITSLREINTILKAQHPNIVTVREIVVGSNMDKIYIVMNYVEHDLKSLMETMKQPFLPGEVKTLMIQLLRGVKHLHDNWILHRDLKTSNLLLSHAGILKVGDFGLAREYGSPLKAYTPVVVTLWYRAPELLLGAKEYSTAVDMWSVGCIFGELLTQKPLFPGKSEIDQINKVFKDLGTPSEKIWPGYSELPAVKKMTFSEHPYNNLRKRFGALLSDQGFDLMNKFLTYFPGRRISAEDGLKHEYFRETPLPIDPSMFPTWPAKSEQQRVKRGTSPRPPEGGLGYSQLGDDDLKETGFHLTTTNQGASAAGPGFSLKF
Sequence of Tyrosine-protein kinase receptor Tie-1 (Homo sapiens) (P35590 whole entry): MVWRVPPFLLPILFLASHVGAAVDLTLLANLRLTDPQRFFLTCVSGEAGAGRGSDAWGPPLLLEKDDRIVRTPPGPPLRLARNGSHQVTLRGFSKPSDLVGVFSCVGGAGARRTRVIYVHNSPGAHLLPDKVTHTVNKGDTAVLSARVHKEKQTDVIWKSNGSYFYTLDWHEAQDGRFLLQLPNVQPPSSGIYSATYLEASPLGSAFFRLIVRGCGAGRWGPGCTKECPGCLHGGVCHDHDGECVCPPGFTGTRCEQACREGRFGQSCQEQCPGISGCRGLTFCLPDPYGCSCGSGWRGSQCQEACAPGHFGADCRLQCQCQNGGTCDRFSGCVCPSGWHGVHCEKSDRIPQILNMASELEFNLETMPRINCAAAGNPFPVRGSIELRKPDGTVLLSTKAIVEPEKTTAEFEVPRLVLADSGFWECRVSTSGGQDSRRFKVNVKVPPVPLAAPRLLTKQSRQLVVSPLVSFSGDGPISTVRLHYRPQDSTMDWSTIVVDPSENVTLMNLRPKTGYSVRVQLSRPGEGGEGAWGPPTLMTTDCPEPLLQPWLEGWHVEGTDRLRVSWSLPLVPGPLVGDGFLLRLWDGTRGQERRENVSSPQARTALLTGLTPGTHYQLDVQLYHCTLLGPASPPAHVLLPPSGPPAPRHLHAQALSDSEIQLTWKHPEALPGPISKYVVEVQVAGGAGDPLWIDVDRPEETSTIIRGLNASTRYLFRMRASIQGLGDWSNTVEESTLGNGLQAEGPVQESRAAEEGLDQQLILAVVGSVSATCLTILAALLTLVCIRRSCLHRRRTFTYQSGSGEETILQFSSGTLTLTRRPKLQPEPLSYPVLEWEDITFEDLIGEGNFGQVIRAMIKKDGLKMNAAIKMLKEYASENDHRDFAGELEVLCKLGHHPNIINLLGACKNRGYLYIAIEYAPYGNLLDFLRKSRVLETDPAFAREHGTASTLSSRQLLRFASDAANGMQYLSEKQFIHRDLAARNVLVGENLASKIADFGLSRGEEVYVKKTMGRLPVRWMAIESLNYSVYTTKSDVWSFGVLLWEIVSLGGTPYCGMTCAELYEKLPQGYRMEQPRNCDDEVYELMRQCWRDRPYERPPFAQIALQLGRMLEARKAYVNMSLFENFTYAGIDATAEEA

`CNc1cc(Oc2cc(C(=O)Nc3cc(N4CCN(C)CC4)cc(C(F)(F)F)c3)ccc2C)ncn1` gave an inhibition [1] of 15.6%, an inhibition [2] of 9.7% and an inhibition [3] of -6.7%. The inhibition [4] was -1.3%.
For `CCN1CCN(Cc2ccc(NC(=O)c3ccc(C)c(Oc4ccnc5[nH]ccc45)c3)cc2C(F)(F)F)CC1`, the inhibition [5] was 25.3%, the inhibition [6] was “inactive” and the inhibition [7] was -0.3%. For the same molecule, the inhibition [8] was “inactive” and the inhibition [9] was 2.9%.
Work on `CCN1CCN(Cc2ccc(NC(=O)c3ccc(C)c(/C=C/c4cnc5[nH]ccc5c4OC)c3)cc2C(F)(F)F)CC1` yielded an inhibition [10] of 17.5%, an inhibition [11] of 0.95% and an inhibition [12] of 6.4%. The inhibition [13] was 5.9%, the inhibition [14] was 84% and the inhibition [15] was 0%. The inhibition [16] was 59.5% and the inhibition [17] was 0.25%.
